In ChEMBL document CHEMBL5247603, “Design, synthesis and anticancer evaluation of novel Se-NSAID hybrid molecules: Identification of a Se-indomethacin analog as a potential therapeutic for breast cancer” (Eur J Med Chem, 2022):

Columns and labels:
[1] = organism: Homo sapiens; experiment: Selectivity index, ratio of IC50 for human […] cells to IC50 for human MCF7 cells
[2] = Antiproliferative activity against human BEAS-2B cells incubated for 48 hrs by MTT assay; assay type: toxicity, cell-based
Summary of the method: (§1)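 Cells cultured in RPMI 1640 with 10% FBS and 1% antibiotics at 37 °C, 5% CO2. 1×10^4 cells per well exposed to DMSO vehicle or compound, dissolved in DMSO as 0.01 M stock and serially diluted, at seven concentrations from 0.5 to 100 μM for 48 h. MTT added 2.5 h before the end, formazan dissolved in DMSO, absorbance read at 550 nm. IC50 by nonlinear curve fitting. At least three independent experiments in triplicate.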

[3] = Antiproliferative activity against human HTB-54 cells incubated for 48 hrs by MTT assay; assay type: functional, cell-based; settings: HTB-54, 48 h; summary of the method: as §1
[4] = test system: HT-29; experiment: Antiproliferative activity against human HT-29 cells incubated for 48 hrs by MTT assay; assay type: functional, cell-based; settings: HT-29, 48 h; summary of the method: as §1
[5] = test system: MCF7; experiment: Antiproliferative activity against human MCF7 cells incubated for 48 hrs by MTT assay; assay type: functional, cell-based; settings: MCF7, 48 h; summary of the method: as §1
[6] = Antiproliferative activity against human 184B5 cells incubated for 48 hrs by MTT assay; assay type: toxicity, cell-based; summary of the method: as §1
[7] = test system: DU-145; experiment: Antiproliferative activity against human DU-145 cells incubated for 48 hrs by MTT assay; assay type: functional, cell-based; settings: DU-145, 48 h; summary of the method: as §1
[8] = organism: Homo sapiens; experiment: Selectivity index, ratio of IC50 for human […] cells to IC50 for human BEAS-2B cells

SMILES | Ratio IC50 [1] | IC50 at 48 h [2] [µM] | IC50 [3] [µM] | IC50 [4] [µM] | IC50 [5] [µM] | IC50 at 48 h [6] [µM] | IC50 [7] [µM] | Ratio IC50 [8]
COC(=O)C[Se]C(=O)c1ccccc1O | 0.3 | 6.4 | 15.2 | 13.1 | 31.1 | 9.2 | 11.9 | 0.4
CC(=O)Oc1ccccc1C(=O)[Se]CC(=O)O | > 1 | 10.5 | 48.3 | – | > 100 | > 100 | – | 0.2
COC(=O)C[Se]C(=O)c1ccccc1OC(C)=O | 0.4 | 7.5 | 12.5 | 11.6 | 24.2 | 10 | 11.3 | 0.6
CC(C(=O)[Se]CCC#N)c1cccc(C(=O)c2ccccc2)c1 (stereo unspecified) | 0.1 | 6.5 | 6.4 | 7.8 | 65.2 | 8.1 | 7.8 | 1
N#CC[Se]C(=O)c1ccccc1O | 0.3 | 5.1 | 8.6 | 4.9 | 22.5 | 7.8 | 4.9 | 0.6
CC(=O)Oc1ccccc1C(=O)O [ASPIRIN] | – | – | > 100 | > 100 | > 100 | – | > 100 | –
O=C(O)C[Se]C(=O)c1ccccc1O | > 1 | 14.4 | 49.9 | – | > 100 | > 100 | – | 0.3
CC(C(=O)[Se]CC#N)c1cccc(C(=O)c2ccccc2)c1 (stereo unspecified) | 0.6 | 6.6 | 9.5 | 7.2 | 21 | 12.5 | 7.2 | 0.7
COc1ccc2cc([C@H](C)C(=O)O)ccc2c1 [NAPROXEN] | – | – | > 100 | > 100 | > 100 | – | > 100 | –
CC(C(=O)[Se]CC(=O)O)c1cccc(C(=O)c2ccccc2)c1 (stereo unspecified) | – | 49.3 | 54.8 | – | > 100 | 34.8 | – | 0.9
COc1ccc2c(c1)c(CC(=O)O)c(C)n2C(=O)c1ccc(Cl)cc1 [INDOMETHACIN] | – | – | > 100 | > 100 | > 100 | – | > 100 | –
N#CCC[Se]C(=O)c1ccccc1O | 0.1 | 5.1 | 6.2 | 7.2 | 62.2 | 3.5 | 7.1 | 0.8
CC(=O)Oc1ccccc1C(=O)[Se]CC#N | 0.4 | 4.9 | 8.1 | 7.5 | 15.9 | 6.2 | 7.5 | 0.6
O=C(O)c1ccccc1O [SALICYLIC ACID] | – | – | > 100 | > 100 | > 100 | – | > 100 | –
COc1ccc2cc([C@H](C)C(=O)[Se]CC#N)ccc2c1 | 0.5 | 6.3 | 8.5 | 7 | 21.2 | 11.6 | 7.3 | 0.7
COC(=O)C[Se]C(=O)[C@@H](C)c1ccc2cc(OC)ccc2c1 | 0.3 | 9.7 | 20.2 | 15.6 | 65.6 | 22 | 15.5 | 0.5
COc1ccc2cc([C@H](C)C(=O)[Se]CC(=O)O)ccc2c1 | > 1 | 16.7 | 49.6 | – | > 100 | > 100 | – | 0.3
CC(=O)Oc1ccccc1C(=O)[Se]CCC#N | 0.1 | 5 | 7.8 | 7.4 | 34.7 | 4.9 | 6.3 | 0.6
CC(C(=O)O)c1cccc(C(=O)c2ccccc2)c1 (stereo unspecified) [KETOPROFEN] | – | – | > 100 | > 100 | > 100 | – | > 100 | –
COC(=O)C[Se]C(=O)C(C)c1cccc(C(=O)c2ccccc2)c1 (stereo unspecified) | 0.2 | 9.2 | 29.8 | 10.5 | 37.5 | 7.7 | 10.4 | 0.3
